Assay results from the EternaBench riboswitch data.

Tested on: MS2 coat protein
Experiment: apparent Kd, MS2 coat protein; higher = weaker binding; RNA-MaP array; FMN 200 µM where present
How it was run: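 Each design was made on Illumina sequencing-chip clusters by stalled E. coli RNA polymerase and titrated with SNAP-549-labelled MS2 coat protein from 0.7 or 1.5 nM, doubling to 3 µM, in the absence and then the presence of constant ligand. The buffer was 100 mM Tris-HCl pH 7.5, 80 mM KCl, 4 mM MgCl2, BSA, DTT, yeast tRNA and Tween-20. The apparent Kd is the median of filtered per-cluster fits of binding curves, with green signal normalised to red-channel RNA signal and control-cluster median Fmax.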

[1] = designed as: ON switch for flavin mononucleotide, no ligand
[2] = ligand present: flavin mononucleotide, designed as: ON switch for flavin mononucleotide
[3] = designed as: OFF switch for flavin mononucleotide, no ligand
[4] = ligand present: flavin mononucleotide, designed as: OFF switch for flavin mononucleotide

For “GACACUAUGUUUGUCAGAUAGAGAGAGGAUAUGGGUUAUGAGACAUGAGGAUCACCCAUGUUUAUUCAGAAGGCUCGAGUACGA”, the “apparent Kd” value [1] was 90.9 nM and the “apparent Kd” value [2] was 11.8 nM.

For “UUGGACGUCGUAGGAUAUGUAGGAUGUUCCUACAUGAGGAUCACCCAUGUUGACAUGGAAGAAGGACAGAAGGACGAUGUCCAU”, the “apparent Kd” value [1] was 547 nM and the “apparent Kd” value [2] was 27 nM.

With “UUCAAGGGUUGAGGAUAUCCCGGUUGUGUCCUCAUCCGCCAAGGUACAUGAGGAUCACCCAUGUGGGAGAAGGCAAUACUAGAG” the “apparent Kd” value [3] was 130 nM and the “apparent Kd” value [4] was 182 nM.

In the case of “AUUUUGUCAGGAUAUGACUAGUAGGACGAGAGUGCUACUACUUAGAAGGGACAUGAGGAUCACCCAUGUAUUCC”, the “apparent Kd” value [3] is reported as 16 nM and the “apparent Kd” value [4] is reported as 17.4 nM.

“UUAAUUAAUUAAUUGCAGAAUUACAUGAGGAUCACCCAUGUAUAGGAUAUCGUCAGGAAUACUGACGAGAAGGAUACAAACUGC” was tested, and the “apparent Kd” value [3] was 17.9 nM and the “apparent Kd” value [4] was 20.7 nM.

“AAAUAGGCAGGAUAUACAUGAAAAUUAAAAAAAAAAAAAAAACAUGAGGAUCACCCAUGUAGAAGGGUCAAAAA” was tested, and the “apparent Kd” value [3] was 97.5 nM and the “apparent Kd” value [4] was 92.9 nM.

For “AAAUGAUGUCAGGAUAUUGACGUUAAAAGAACGCAAGAAGGGACAACAUGAGGAUCACCCAUGUGGUCCUAUAA”, the “apparent Kd” value [3] was 14.9 nM and the “apparent Kd” value [4] was 34 nM.

For “AGAUAACACCAGAAGGACAUGAGGAUCACCCAUGUAGGAUAUGGGCAUCACUCGAGAAAGAAAAGACCAAAUGUACACGCGGUC”, the “apparent Kd” value [1] was 91.7 nM and the “apparent Kd” value [2] was 9.27 nM.

In the case of “CCUGUGUGAGGAUAUGGUGUUAAAAAAAAAAAAUAGCUCCUCCAGAAGGCACAUGAGGAUCACCCAUGUCGUGG”, the “apparent Kd” value [3] is reported as 33.5 nM and the “apparent Kd” value [4] is reported as 69.2 nM.

“UAUUUAUAAUAUUUUAACAUGAGGAUCACCCAUGUCGCUAGACAGGAUAUAUUUUAUUUUUUUAAGUAGAAGGGUCAUAUAUUU” was tested, and the “apparent Kd” value [1] was 84 nM and the “apparent Kd” value [2] was 103 nM.

In the case of “GCGUCGAGUGUGAGGAUAUGCUGGUCCUUGGAUCAGCAGAAGGCACAUGAGGAUCACCCAUGUGAAAACGAUGC”, the “apparent Kd” value [3] is reported as 22.7 nM and the “apparent Kd” value [4] is reported as 140 nM.

For “CGCAACUUUUCUCAUGUAAACAUGAGGAUCACCCAUGUAAUGAGAAGGAGGAGGAAGAGAGAAUCCUAGGAUAUCAGAGUUGCG”, the “apparent Kd” value [3] was 7.12 nM and the “apparent Kd” value [4] was 6.01 nM.

For “CAUACCUGUGAAGGAUAUACGUUGUUAGCUACCGUAGAAGGUCACAUGAGGAUCACCCAUGUCAAGGCAAGAACAUGAUCCGAA”, the “apparent Kd” value [3] was 304 nM and the “apparent Kd” value [4] was 566 nM.

For “AUUAUUAAGGUAGGAUAUAGUAUAAUAAUUAAAUUAGAAGGAUCUCACAUGAGGAUCACCCAUGUAAGAGGAUCACCCAUGUAU”, the “apparent Kd” value [3] was 10.3 nM and the “apparent Kd” value [4] was 10.4 nM.

“AACCAACAUGAGGAUCACCCAUGUCAACCCAAGCGAGGAUAUCCGAGAAUAACAAUGGGAGGAGAAGGCGCGACCU” was tested, and the “apparent Kd” value [1] was 73.4 nM and the “apparent Kd” value [2] was 55.6 nM.

“GCACGGCAUGUAGGAUAUCGAGCUCCGGGAGCUCGAGAAGGACAUGAGGAUCACCCAUGUGCUCACAGUGAGUGAGUGCUGUGC” was tested, and the “apparent Kd” value [3] was 19.7 nM and the “apparent Kd” value [4] was 38.8 nM.

“AGGUAAACCACAGGAUAUGGCUAGCAUAGCUAGCCAGAAGGGUGGUCGUAACCAUGUAAAUACAUGAGGAUCACCCAUGUAUCC” was tested, and the “apparent Kd” value [1] was 89.8 nM and the “apparent Kd” value [2] was 36 nM.

In the case of “AUAUUGUGAGGAUAUGAACUAAGUAUCGAAAGAUACUAAGUUCAGAAGGCACAUGAGGAUCACCCAUGUUUCUC”, the “apparent Kd” value [3] is reported as 76.7 nM and the “apparent Kd” value [4] is reported as 729 nM.

For “AGUGUGUGGCAGGAUAUGCUGUUGAUUGGUGAAGCAGAAGGGUCUACAUGAGGAUCACCCAUGUAAGCGGUUGA”, the “apparent Kd” value [3] was 53.1 nM and the “apparent Kd” value [4] was 225 nM.

“UAAAUUAUACAAGGAUAUCUAUCGUAGUUUAGACUUACAUGAGGAUCACCCAUGUUAAUAUGUUUAGAGAAGGUGUAUUUUCAG” was tested, and the “apparent Kd” value [1] was 43.3 nM and the “apparent Kd” value [2] was 22.5 nM.

“GCUGUCGUAUGAGGAUAUGGUCACCUUUGGUGACCAGAAGGCAUGUCAAUAGACAUGAGGAUCACCCAUGUAGUAAAGACAGCA” was tested, and the “apparent Kd” value [1] was 391 nM and the “apparent Kd” value [2] was 39.4 nM.

For “GUACUGUAGUGAGGAUAUACGAGUACGAUAGUACGGCGAUCCAUAUAUACAUGAGGAUCACCCAUGUAGAAGGCACUUCAGUAC”, the “apparent Kd” value [3] was 8.66 nM and the “apparent Kd” value [4] was 109 nM.

In the case of “CGAGGAGGAGUGAGGAUAUCGUGUUCGAAAGAACGUGAGAAGGCACAUGAGGAUCACCCAUGUGAUACUUUUCG”, the “apparent Kd” value [3] is reported as 13.6 nM and the “apparent Kd” value [4] is reported as 28.8 nM.

In the case of “UGCUACGGAGGAUAUACAUGAGGAUCACCCAUGUGAUAUAUUAUGCCGAGAGGCUAGUGUAGAAGGCCGUAGCU”, the “apparent Kd” value [3] is reported as 67 nM and the “apparent Kd” value [4] is reported as 576 nM.
